In ChEMBL document CHEMBL4229483, “Synthesis and evaluation of an orally available "Y"-shaped biaryl peroxisome proliferator-activated receptor δ agonist” (Bioorg Med Chem, 2018):

Biological target: T1, Peroxisome proliferator-activated receptor delta (Homo sapiens, UniProt Q03181)
T1 sequence (Q03181 whole entry): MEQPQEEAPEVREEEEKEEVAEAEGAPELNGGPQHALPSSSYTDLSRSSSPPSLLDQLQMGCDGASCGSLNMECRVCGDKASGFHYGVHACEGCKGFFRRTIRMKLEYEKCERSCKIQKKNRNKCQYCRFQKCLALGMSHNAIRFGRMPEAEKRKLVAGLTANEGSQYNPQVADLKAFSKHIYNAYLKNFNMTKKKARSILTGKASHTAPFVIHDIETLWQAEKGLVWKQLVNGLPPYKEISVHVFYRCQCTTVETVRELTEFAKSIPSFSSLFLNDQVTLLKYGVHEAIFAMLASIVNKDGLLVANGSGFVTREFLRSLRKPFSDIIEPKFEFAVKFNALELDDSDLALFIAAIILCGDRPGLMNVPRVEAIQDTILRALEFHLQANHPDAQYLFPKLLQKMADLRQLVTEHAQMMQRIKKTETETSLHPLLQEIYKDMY
Experiment: Transactivation of human PPARdelta expressed in monkey CV-1 cells coexpressing TK-PPRE-Luc after 24 hrs by luciferase reporter gene assay
Assay type: cell-based
Method in brief: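 Agonist activity tested in transiently transfected CV-1 cells by reporter assay. EC50 is the molar concentration giving 50% of the maximal reporter activity.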

Question: How did the EC50 turn out when `Cc1cc(S[C@H](Cc2ccccc2)c2ccc(-c3ccc(C(F)(F)F)cc3)cc2)ccc1OCC(=O)O` was run?
Answer: The EC50 was 0.7 nM.

Question: For `Cc1cc(S[C@@H](Cc2ccccc2)c2ccc(-c3ccc(C(F)(F)F)cc3)cc2)ccc1OCC(=O)O`, which EC50 is on record?
Answer: Its EC50 is 6.1 nM.

Question: `Cc1cc(SC(Cc2cc(Cl)ccc2F)c2ccc(-c3ccc(F)cc3)cc2)ccc1OCC(=O)O` (stereo unspecified) was tested. Which EC50 did it give?
Answer: Its EC50 is 25 nM.

Question: `Cc1cc(SC(Cc2cc(Cl)ccc2F)c2ccc(-c3cc(F)c(F)c(F)c3)cc2)ccc1OCC(=O)O` (stereo unspecified) was tested. Which EC50 did it give?
Answer: Its EC50 is 6.9 nM.

Question: For `Cc1cc(SC(Cc2ccccc2)c2ccc(-c3cc(F)c(F)c(F)c3)cc2)ccc1OCC(=O)O` (stereo unspecified), which EC50 is on record?
Answer: Its EC50 is 4.5 nM.

Biological target: T2, Peroxisome proliferator-activated receptor gamma (Homo sapiens, UniProt P37231)
T2 sequence (P37231 whole entry): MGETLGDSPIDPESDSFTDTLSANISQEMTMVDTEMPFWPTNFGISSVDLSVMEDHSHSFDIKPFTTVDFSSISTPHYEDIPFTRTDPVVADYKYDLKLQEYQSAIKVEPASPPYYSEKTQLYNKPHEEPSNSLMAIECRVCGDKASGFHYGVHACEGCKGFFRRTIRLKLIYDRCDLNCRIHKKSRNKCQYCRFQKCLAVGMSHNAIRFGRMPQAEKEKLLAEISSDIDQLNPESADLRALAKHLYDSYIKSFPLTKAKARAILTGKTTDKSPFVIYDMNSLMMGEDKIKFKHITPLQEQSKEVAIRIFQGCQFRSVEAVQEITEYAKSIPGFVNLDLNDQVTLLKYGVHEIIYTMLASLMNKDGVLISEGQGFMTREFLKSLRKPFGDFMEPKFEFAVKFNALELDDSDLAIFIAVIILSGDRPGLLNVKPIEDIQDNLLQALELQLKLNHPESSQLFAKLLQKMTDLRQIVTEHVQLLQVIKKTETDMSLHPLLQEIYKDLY
Experiment: Transactivation of human PPARgamma expressed in monkey CV-1 cells coexpressing TK-PPRE-Luc after 24 hrs by luciferase reporter gene assay
Assay type: cell-based

Question: Which EC50 does the source give for `Cc1cc(SC(Cc2cc(Cl)ccc2F)c2ccc(-c3ccc(F)cc3)cc2)ccc1OCC(=O)O` (stereo unspecified) here?
Answer: Its EC50 is greater than 10000 nM.

Question: Which EC50 does the source give for `Cc1cc(SC(Cc2cc(Cl)ccc2F)c2ccc(-c3cc(F)c(F)c(F)c3)cc2)ccc1OCC(=O)O` (stereo unspecified) here?
Answer: Its EC50 is greater than 10000 nM.

Question: `Cc1cc(SC(Cc2ccccc2)c2ccc(-c3cc(F)c(F)c(F)c3)cc2)ccc1OCC(=O)O` (stereo unspecified) was tested. Which EC50 did it give?
Answer: Its EC50 is greater than 10000 nM.

Biological target: T3, Peroxisome proliferator-activated receptor alpha (Homo sapiens, UniProt Q07869)
T3 sequence (Q07869 whole entry): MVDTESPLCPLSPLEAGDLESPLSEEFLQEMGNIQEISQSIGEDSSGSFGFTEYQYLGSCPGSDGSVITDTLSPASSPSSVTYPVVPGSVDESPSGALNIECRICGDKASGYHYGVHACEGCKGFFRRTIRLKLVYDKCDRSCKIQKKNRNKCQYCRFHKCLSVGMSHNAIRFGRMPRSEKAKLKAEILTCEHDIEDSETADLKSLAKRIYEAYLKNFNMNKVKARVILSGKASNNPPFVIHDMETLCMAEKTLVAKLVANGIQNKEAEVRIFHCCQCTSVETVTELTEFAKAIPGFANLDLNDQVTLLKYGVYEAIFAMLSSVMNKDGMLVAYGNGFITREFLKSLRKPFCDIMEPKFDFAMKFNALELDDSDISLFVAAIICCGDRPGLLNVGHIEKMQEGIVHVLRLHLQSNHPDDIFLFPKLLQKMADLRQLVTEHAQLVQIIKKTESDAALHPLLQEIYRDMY
Experiment: Transactivation of human PPARalpha expressed in monkey CV-1 cells coexpressing TK-PPRE-Luc after 24 hrs by luciferase reporter gene assay
Assay type: cell-based

Question: `Cc1cc(SC(Cc2cc(Cl)ccc2F)c2ccc(-c3ccc(F)cc3)cc2)ccc1OCC(=O)O` (stereo unspecified) was tested. Which EC50 did it give?
Answer: Its EC50 is greater than 10000 nM.

Question: For `Cc1cc(SC(Cc2cc(Cl)ccc2F)c2ccc(-c3cc(F)c(F)c(F)c3)cc2)ccc1OCC(=O)O` (stereo unspecified), which EC50 is on record?
Answer: The EC50 was greater than 10000 nM.

Question: For `Cc1cc(SC(Cc2ccccc2)c2ccc(-c3cc(F)c(F)c(F)c3)cc2)ccc1OCC(=O)O` (stereo unspecified), which EC50 is on record?
Answer: The EC50 was greater than 10000 nM.
